Laboratory results reported in ChEMBL document CHEMBL4665864, “Indole acrylonitriles as potential anti-hyperglycemic agents: Synthesis, α-glucosidase inhibitory activity and molecular docking studies” (Bioorg Med Chem, 2020).

Assay: Inhibition of Saccharomyces cerevisiae alpha-glucosidase using p-nitrophenyl-alpha-D-glucopyranoside as substrate preincubated with enzyme for 5 mins followed by substrate addition and measured after 30 mins by microplate reader analysis
Details: not given; call rule not given here
How it was run: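 Yeast enzyme solution 2.5 U mL-1 and p-NPG made up in 0.07 M phosphate buffer, pH 6.8. Enzyme, buffer and test compound preincubated 5 min at 37 °C, then 10 mM p-NPG stock added and incubated 30 min at 37 °C. Reaction stopped with 0.2 M Na2CO3, p-nitrophenol read at 405 nm. Percent inhibition taken against buffer-only control; IC50 from dose-response curves of compounds giving ≥50% inhibition.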

Row | IC50 | SMILES
1 | Not Active | N#C/C(=C\c1ccc(OCc2ccccc2)cc1)C(=O)c1c[nH]c2ccccc12
2 | Not Active | N#C/C(=C\c1cccc([N+](=O)[O-])c1)C(=O)c1c[nH]c2ccccc12
3 | Not Active | N#C/C(=C\c1ccc(-c2ccccc2)cc1)C(=O)c1c[nH]c2ccccc12
4 | Not Active | N#C/C(=C\c1cccc(OCc2ccccc2)c1)C(=O)c1c[nH]c2ccccc12
5 | Not Active | N#C/C(=C\c1ccc2ccccc2c1)C(=O)c1c[nH]c2ccccc12
6 | Not Active | Cc1ccccc1/C=C(\C#N)C(=O)c1c[nH]c2ccccc12

The remaining lines, values behind:

Row | SMILES | IC50
7 | COc1ccc(/C=C(\C#N)C(=O)c2c[nH]c3ccccc23)c(F)c1 | Not Active
8 | N#C/C(=C\c1ccncc1)C(=O)c1c[nH]c2ccccc12 | Not Active
9 | CN(C)c1ccc(/C=C(\C#N)C(=O)c2c[nH]c3ccccc23)cc1 | Not Active
10 | N#C/C(=C\c1ccco1)C(=O)c1c[nH]c2ccccc12 | Not Active
11 | N#C/C(=C\c1cccnc1)C(=O)c1c[nH]c2ccccc12 | Not Active
12 | N#C/C(=C\c1c(Cl)cccc1Cl)C(=O)c1c[nH]c2ccccc12 | Not Active
13 | N#C/C(=C\c1ccc(Cl)cc1)C(=O)c1c[nH]c2ccccc12 | Not Active
14 | N#C/C(=C\c1cc(Cl)cc(Cl)c1O)C(=O)c1c[nH]c2ccccc12 | Not Active

Same assay, conditions: read-out: IC50

Row | IC50 | SMILES
15 | 0.6 µM | N#C/C(=C\c1cccc2ccccc12)C(=O)c1c[nH]c2ccccc12
16 | 1.19 µM | N#C/C(=C\c1ccccc1OCc1ccccc1)C(=O)c1c[nH]c2ccccc12
17 | 1.02 µM | COc1ccc(/C=C(\C#N)C(=O)c2c[nH]c3ccccc23)cc1OCc1ccccc1

Second part, the compound before the results:

Row | SMILES | IC50
18 | COc1cc(/C=C(\C#N)C(=O)c2c[nH]c3ccccc23)cc(OC)c1Br | 0.53 µM
19 | N#C/C(=C\c1ccc2ccc3cccc4ccc1c2c34)C(=O)c1c[nH]c2ccccc12 | 1.36 µM
20 | COc1cccc(/C=C(\C#N)C(=O)c2c[nH]c3ccccc23)c1Cl | 0.95 µM
21 | C[C@H]1O[C@H](O[C@H]2[C@H](O)[C@@H](O)[C@@H](O[C@H]3[C@H](O)[C@@H](O)C(O)O[C@@H]3CO)O[C@@H]2CO)[C@H](O)[C@@H](O)[C@@H]1N[C@H]1C=C(CO)[C@@H](O)[C@H](O)[C@H]1O (some centres not stated) [ACARBOSE] | 2.91 µM
22 | N#C/C(=C\c1ccc([N+](=O)[O-])cc1)C(=O)c1c[nH]c2ccccc12 | 0.88 µM
